This is an account of results in article PMC5006643 (EBioMedicine, 2016).

In assay [1] the test system is panel of 12 HIV-1 strains. Kind of assay: Infection of CD4+ T cells by a panel of 12 HIV-1 strains. The assay is classed as cell-based. The following applies: 50 μM. In outline:
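Cell-free infection of purified primary human CD4+ T cells, with each test compound at 50 μM. The panel had eight minimally passaged primary isolates (92US714, 92HT599, 07USLR, 07USPC, 07USSG, subtype B; 97ZA009, 98IN017, subtype C; 93BR019, subtype F) and four laboratory-expanded subtype B strains (BaL, JR-FL, ADA, IIIB). Both CCR5-tropic and CXCR4-using phenotypes were included.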

Another assay deals with HIV-1 BaL. Briefly: Acute HIV-1 infection assay in primary human CD4+ T cells. The assay is classed as cell-based. The following applies: dose-response; for inhibition of HIV-1 BaL infection: cell-free acute infection of primary human CD4+ T cells. In outline:
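Peptides were stocked at 10 mg/mL in NH4OH and stored frozen. Cell-free infection of primary human CD4+ T cells used CCR5-tropic HIV-1 BaL. Test peptides were titrated for dose-response, and non-sulfated homologous peptides and a scrambled sulfated control peptide were run in parallel. Cell viability was assessed in a separate assay.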

In assay [2] the test system is recombinant gp120 (strain BaL). Briefly: SPR of monomeric gp120 binding to immobilized V2 peptide. The following applies: peptide immobilized on CM5, gp120 BaL pre-complexed with CD4-M48U. On the set-up: species or system HIV-1. The procedure, abridged: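 The sulfated V2 test peptide was immobilized on a CM5 chip. Recombinant monomeric gp120 BaL (25–400 nM) was preincubated with a 2-fold molar excess of CD4-M48U […]. It was injected for 2 min at 25 μL/min in HBS with 3 mM EDTA and 0.005% Tween-20, followed by 2 min dissociation. Surfaces were regenerated with 4.5 M MgCl2.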

In assay [3] the test system is soluble, stabilized gp140 trimer (BG505-SOSIP.664). Kind of assay: SPR of soluble gp140 trimer binding to immobilized V2 peptide. More on the design: species or system HIV-1. Conditions: SOSIP trimer 12.5-200 nM, absence of the CD4 mimic. The procedure, abridged: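 The sulfated V2 test peptide was immobilized on a CM5 surface. Unliganded BG505 SOSIP.664 trimer (12.5–200 nM; produced in 293FS cells, lectin-affinity and size-exclusion purified) was injected for 2 min at 25 μL/min in HBS with 3 mM EDTA and 0.005% Tween-20, followed by 2 min dissociation. Regeneration used a brief 4.5 M MgCl2 pulse.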

In assay [4] the test system is sCD4:gp120 complex (gp120 BaL). Kind of assay: NMR trNOESY interaction and competition with gp120/sCD4. The assay is classed as binding, HIV-1. The following applies: 2D NOESY, 0.8 mM peptide. In outline:
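The tyrosine-sulfated V2 peptide was 15N-labelled at Ala/Ile/Leu/Phe/Val, at 800 μM (0.8 mM). It was incubated 1 h on ice with 20 μM sCD4, 20 μM recombinant gp120 BaL, or both. Samples were exchanged into 20 mM sodium phosphate pH 6.8, 50 mM NaCl, 0.02% azide, 10% D2O. NOESY was run at 30 °C, 600 MHz, with mixing times 100/250/400 ms. For competition, 0.4 mM peptide was used with 0, 0.8 or 1.6 mM unlabelled sulfated CCR5 N-terminal peptide.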

The test system of assay [5] is binding of BG505 SOSIP.664 trimer to human CCR5. The assay is classed as cell-based, HIV-1. The following applies: Cf2Th/syn-CCR5 canine thymocytes, flow cytometry, dose-response. In outline: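 Cf2Th/syn-CCR5 cells were harvested at ~80% confluency with enzyme-free dissociation buffer. His-tagged BG505 SOSIP.664 trimer was preincubated with 2-domain sCD4 for 1 h at 4 °C, treated with test compound across a dose range, then bound to cells for 1 h at 4 °C. After washes, bound trimer was detected with PE anti-His antibody (1 h, 4 °C). Cells were fixed in 2% PFA and analysed by flow cytometry. Anti-CCR5 mAb 2D6 confirmed specificity.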

Where no end group is shown, it is not given here. [ ]: non-standard residue; d: D form. sY = N[C@@H](Cc1ccc(OS(=O)(=O)O)cc1)C(=O)O

Turning to KKQKVHALF[sY]KLDIVPIK [pV2αΕ-Tys], in assay [1] (compared to pV2α-Tys), the “relative potency over the strain panel” value is listed as “generally lower potency compared to pV2α-Tys”. Further, the “number of resistant HIV-1 strains of 12” value in assay [1] (purified CD4+ T cells) stood at 3.

“Tys177: pV2α version bearing a single sulfated tyrosine at position 177 (KVQKEYALF[sY]ELDIVPID)”: the “inhibition of HIV-1 BaL infection” value in the assay with HIV-1 BaL is given as “exhibited antiviral activity”. Besides, the “relative potency in inhibition of HIV-1 BaL infection” value in the assay with HIV-1 BaL (primary CD4+ T cells, singly vs doubly sulfated peptides) is on record as “more potent than Tys173”.

Take KVQKE[sY]ALF[sY]ELDIVPID [pV2α-Tys]: the ka in assay [2] was 48300 M⁻¹ s⁻¹. In addition, the “binding of soluble gp140 trimer to immobilized peptide” value in assay [3] is on record as “unable to bind”. For the same substance, the “trNOE signals (binding) with sCD4:gp120 complex” value in assay [4] (20 μM sCD4:gp120, 30 °C) was “appearance of numerous NOE crosspeaks”. The “trNOE signals (binding) with gp120 alone” value in assay [4] (gp120 alone) is listed as “small number of weak trNOE crosspeaks”. The “trNOE signals (binding) with sCD4 alone” value in assay [4] (sCD4 alone) is “no pV2α-Tys trNOEs signals were observed”. In the assay on HIV-1 BaL, the “inhibition of HIV-1 BaL infection” value is “potently inhibited infection”. In addition, the “inhibition of binding of sCD4-activated BG505 SOSIP.664 trimer to CCR5” value (from here on “inhibition of binding … to CCR5”) in assay [5] is recorded as “reduced CCR5 binding of the trimer in a dose-dependent fashion”.

“Tys173: pV2α version bearing a single sulfated tyrosine at position 173 (KVQKE[sY]ALFYELDIVPID)”: in the assay with HIV-1 BaL, the “inhibition of HIV-1 BaL infection” value is “exhibited antiviral activity”.

Take “DPVLEF[sY]KID[sY]IELAVQK [pSCR-Tys, reference compound]”: the “inhibition of HIV-1 BaL infection” value in the assay with HIV-1 BaL is on record as “did not show significant inhibitory activity”. Moreover, in assay [5], the “inhibition of binding … to CCR5” value is reported as “limited effects”.

Turning to “MDYQVSSPI[sY]DIN[sY]YTSEPSQK [pCCR5-Tys, reference compound]”, the “inhibition of HIV-1 BaL infection” value with HIV-1 BaL is “dose-dependent HIV-1 inhibition”. The “inhibition of binding … to CCR5” value in assay [5] was “Dose-dependent inhibitory effect”. In addition, in assay [1] (purified CD4+ T cells), the “activity against CCR5-tropic isolates” value is reported as “restricted activity against CCR5-tropic isolates”; the “activity against CXCR4-using (R5X4 and X4) isolates” value is “inactive”.
